According to ChEMBL document CHEMBL4725283, “Selective Peptidomimetic Inhibitors of NTMT1/2: Rational Design, Synthesis, Characterization, and Crystallographic Studies” (J Med Chem, 2020):
The source made the active and inactive calls. The calls are words filed in the database; no cut-off is given here.

How the values were obtained:
[1] = organism: Homo sapiens; test: Selectivity for human NTMT2 over human PRDMT4 at 100 uM
Procedure, shortened: (§1)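 Single-point panel screen against 41 PKMTs, PRMTs, DNMTs and NTMT1/2. Each compound was tested at 100 µM, in duplicate (n=2).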

[2] = organism: Homo sapiens; test: Selectivity for human NTMT2 over human SETD2 at 100 uM; procedure, shortened: as §1
[3] = organism: Homo sapiens; test: Selectivity for human NTMT1 over human EZH2 complex at 100 uM
Procedure, shortened: (§2)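 Panel of 41 PKMTs, PRMTs, DNMTs and NTMT1/2, tested at 100 µM compound in duplicate (n=2).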

[4] = organism: Homo sapiens; test: Selectivity for human NTMT2 over human DNMT1 at 100 uM; procedure, shortened: as §1
[5] = organism: Homo sapiens; test: Selectivity for human NTMT1 over human ASH1L at 100 uM; procedure, shortened: as §2
[6] = organism: Homo sapiens; test: Selectivity for human NTMT2 over human SMYD2 at 100 uM; procedure, shortened: as §1
[7] = organism: Homo sapiens; test: Selectivity for human NTMT2 over human MLL2 complex at 100 uM; procedure, shortened: as §1
[8] = target: T1, N-terminal Xaa-Pro-Lys N-methyltransferase 1 (Homo sapiens, UniProt Q9BV86); test: Binding affinity to recombinant human full-length His6-tagged NTMT1 (1 to 222 residues) by ITC assay
T1 sequence (Q9BV86 whole entry): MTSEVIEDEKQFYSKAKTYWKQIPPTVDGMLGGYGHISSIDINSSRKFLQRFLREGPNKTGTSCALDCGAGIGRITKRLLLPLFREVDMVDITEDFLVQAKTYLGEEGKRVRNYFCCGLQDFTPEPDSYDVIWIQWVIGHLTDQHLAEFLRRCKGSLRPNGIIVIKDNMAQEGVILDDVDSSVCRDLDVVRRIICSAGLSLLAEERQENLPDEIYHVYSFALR
Procedure, shortened: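 ITC at 25 °C. Purified protein (NTMT1 for line 1, NTMT2 for line 2) in 20 mM Tris-HCl pH 7.5, 150 mM NaCl, 0.5 mM TCEP at 30–50 µM final. Compound at 0.5–1 mM in the same buffer, titrated in as 26 injections of 10 µl, 180 s apart, reference power 15 µcal/sec.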

[9] = target: T2, N-terminal Xaa-Pro-Lys N-methyltransferase 1 (Homo sapiens) (UniProt Q9BV86); test: Substrate activity at recombinant human full-length His6-tagged NTMT1 (1 to 222 residues) expressed in Escherichia coli BL21-CodonPlus(DE3)-RIL competent cells by MALDI-MS analysis
T2 sequence (whole entry): T1 sequence (Q9BV86 whole entry)

[10] = organism: Homo sapiens; test: Selectivity for human NTMT1 over human SUV39H1 at 100 uM; procedure, shortened: as §1
[11] = organism: Homo sapiens; test: Selectivity for human NTMT2 over human SUV39H1 at 100 uM; procedure, shortened: as §1
[12] = organism: Homo sapiens; test: Selectivity for human NTMT2 over human SUV39H at 100 uM; procedure, shortened: as §1
[13] = organism: Homo sapiens; test: Selectivity for human NTMT2 over human SET1b complex at 100 uM; procedure, shortened: as §1
[14] = organism: Homo sapiens; test: Selectivity for human NTMT2 over human PRDMT5 at 100 uM; procedure, shortened: as §1
[15] = organism: Homo sapiens; test: Selectivity for human NTMT2 over human SMYD1 at 100 uM; procedure, shortened: as §1
[16] = organism: Homo sapiens; test: Selectivity for human NTMT1 over human MLL3 complex at 100 uM; procedure, shortened: as §2
[17] = organism: Homo sapiens; test: Selectivity for human NTMT1 over human EZH1 complex at 100 uM; procedure, shortened: as §2
[18] = organism: Homo sapiens; test: Selectivity for human NTMT1 over human PRDMT5 at 100 uM; procedure, shortened: as §2
[19] = organism: Homo sapiens; test: Selectivity for human NTMT2 over human SET7/9 at 100 uM; procedure, shortened: as §1
[20] = organism: Homo sapiens; test: Selectivity for human NTMT1 over human PRDMT3 at 100 uM; procedure, shortened: as §2
[21] = organism: Homo sapiens; test: Selectivity for human NTMT1 over human DOT1L at 100 uM; procedure, shortened: as §2
[22] = organism: Homo sapiens; test: Selectivity for human NTMT1 over human MLL1 complex at 100 uM; procedure, shortened: as §2
[23] = Drug penetration in human HCT116 cells at 100 uM by MALDI-MS analysis; format: ADME, cell-based; conditions: hct-116, 100 µM
Procedure, shortened: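 HCT116 cells in McCoy's 5A with 10% FBS and 1% antibiotic-antimycotic, seeded at 0.1 × 10^6 cells/mL in 24-well plates and held overnight at 37 °C, 5% CO2. Compound added for the specified time, with TAT peptide as control. Cells washed three times with PBS, lysed by two snap-freezes in liquid nitrogen, and the lysate checked for compound by MALDI with DHB matrix.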

[24] = organism: Homo sapiens; test: Selectivity for human NTMT1 over human SET8 at 100 uM; procedure, shortened: as §2
[25] = organism: Homo sapiens; test: Selectivity for human NTMT2 over human PRDM9 at 100 uM; procedure, shortened: as §1
[26] = organism: Homo sapiens; test: Selectivity for human NTMT1 over human SET7/9 at 100 uM; procedure, shortened: as §2
[27] = organism: Homo sapiens; test: Selectivity for human NTMT1 over human GLP at 100 uM; procedure, shortened: as §2
[28] = organism: Homo sapiens; test: Selectivity for human NTMT1 over human SMYD2 at 100 uM; procedure, shortened: as §2
[29] = organism: Homo sapiens; test: Selectivity for human NTMT2 over human PRDMT5/MEP50 complex at 100 uM; procedure, shortened: as §1
[30] = organism: Homo sapiens; test: Selectivity for human NTMT2 over human PRDMT7 at 100 uM; procedure, shortened: as §1
[31] = organism: Homo sapiens; test: Selectivity for human NTMT2 over human SET8 at 100 uM; procedure, shortened: as §1
[32] = organism: Homo sapiens; test: Selectivity for human NTMT1 over human DNMT3a at 100 uM; procedure, shortened: as §2
[33] = organism: Homo sapiens; test: Selectivity for human NTMT1 over human DNMT3b/3L at 100 uM; procedure, shortened: as §2
[34] = organism: Homo sapiens; test: Selectivity for human NTMT2 over human EZH2 complex Y641F mutant at 100 uM; procedure, shortened: as §1
[35] = organism: Homo sapiens; test: Selectivity for human NTMT2 over human NSD3 at 100 uM; procedure, shortened: as §1
[36] = organism: Homo sapiens; test: Selectivity for human NTMT1 over human DNMT1 at 100 uM; procedure, shortened: as §2
[37] = organism: Homo sapiens; test: Selectivity for human NTMT2 over human MLL1 complex at 100 uM; procedure, shortened: as §1
[38] = organism: Homo sapiens; test: Selectivity for human NTMT1 over human NSD3 at 100 uM; procedure, shortened: as §2
[39] = organism: Homo sapiens; test: Selectivity for human NTMT1 over human MLL2 complex at 100 uM; procedure, shortened: as §2
[40] = organism: Homo sapiens; test: Selectivity for human NTMT1 over human NSD2 at 100 uM; procedure, shortened: as §2
[41] = organism: Homo sapiens; test: Selectivity for human NTMT2 over human EZH2 complex at 100 uM; procedure, shortened: as §1
[42] = organism: Homo sapiens; test: Selectivity for human NTMT2 over human DNMT3a at 100 uM; procedure, shortened: as §1
[43] = target: Protein arginine N-methyltransferase 1 (Rattus norvegicus, UniProt Q63009); test: Inhibition of rat His6-tagged PRMT1 expressed in Escherichia coli BL21(DE3) using H4-21 peptide as substrate preincubated for 10 mins in presence of SAM followed by substrate addition by fluorescence assay
[44] = organism: Homo sapiens; test: Selectivity for human NTMT1 over human DNMT3b at 100 uM; procedure, shortened: as §2
[45] = organism: Homo sapiens; test: Selectivity for human NTMT1 over human SUV39H at 100 uM; procedure, shortened: as §2
[46] = organism: Homo sapiens; test: Selectivity for human NTMT1 over human MLL4 complex at 100 uM; procedure, shortened: as §2
[47] = organism: Homo sapiens; test: Selectivity for human NTMT2 over human PRDMT3 at 100 uM; procedure, shortened: as §1
[48] = organism: Homo sapiens; test: Selectivity for human NTMT2 over human NSD1 at 100 uM; procedure, shortened: as §1
[49] = organism: Homo sapiens; test: Selectivity for human NTMT1 over human SUV420H1TV2 at 100 uM; procedure, shortened: as §1

Chain of Protein arginine N-methyltransferase 1 (Q63009 whole entry): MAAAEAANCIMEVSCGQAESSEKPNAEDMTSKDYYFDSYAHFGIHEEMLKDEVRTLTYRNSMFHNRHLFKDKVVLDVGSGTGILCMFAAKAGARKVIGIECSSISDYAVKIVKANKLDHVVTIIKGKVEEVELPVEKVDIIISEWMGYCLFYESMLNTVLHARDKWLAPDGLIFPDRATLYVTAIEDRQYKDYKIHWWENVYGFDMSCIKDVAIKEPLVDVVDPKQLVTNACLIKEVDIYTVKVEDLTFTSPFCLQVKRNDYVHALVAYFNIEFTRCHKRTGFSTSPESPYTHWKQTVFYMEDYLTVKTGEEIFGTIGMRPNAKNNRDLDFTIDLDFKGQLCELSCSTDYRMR

Selectivity ratio [1]: > 100
Selectivity ratio [2]: > 100
Selectivity ratio [3]: > 100
Selectivity ratio [4]: > 100
Selectivity ratio [5]: > 100
Selectivity ratio [6]: > 100
Selectivity ratio [7]: > 100
Kd [8]: 3 µM
Activity [9]: inactive
Selectivity ratio [10]: > 100
Selectivity ratio [11]: > 100
Selectivity ratio [12]: > 100
Selectivity ratio [13]: > 100
Selectivity ratio [14]: > 100
Selectivity ratio [15]: > 100
Selectivity ratio [16]: > 100
Selectivity ratio [17]: > 100
Selectivity ratio [18]: > 100
Selectivity ratio [19]: > 100
Selectivity ratio [20]: > 100
Selectivity ratio [21]: > 100
Selectivity ratio [22]: > 100
Drug uptake [23]: Not Active
Selectivity ratio [24]: > 100
Selectivity ratio [25]: > 100
Selectivity ratio [26]: > 100
Selectivity ratio [27]: > 100
Selectivity ratio [28]: > 100
Selectivity ratio [29]: > 100
Selectivity ratio [30]: > 100
Selectivity ratio [31]: > 100
Selectivity ratio [32]: > 100
Selectivity ratio [33]: > 100
Selectivity ratio [34]: > 100
Selectivity ratio [35]: > 100
Selectivity ratio [36]: > 100
Selectivity ratio [37]: > 100
Selectivity ratio [38]: > 100
Selectivity ratio [39]: > 100
Selectivity ratio [40]: > 100
Selectivity ratio [41]: > 100
Selectivity ratio [42]: > 100
IC50 [43]: > 100 µM
Selectivity ratio [44]: > 100
Selectivity ratio [45]: > 100
Selectivity ratio [46]: > 100
Selectivity ratio [47]: > 100
Selectivity ratio [48]: > 100
Selectivity ratio [49]: > 100
SMILES: N=C(N)NCCC[C@H](NC(=O)[C@H](CCCCN)NC(=O)[C@@H]1CCCN1C(=O)Cc1ccc(O)cc1)C(N)=O
